Results from ChEMBL document CHEMBL3102806, “1,2,4-Triazole/oxime hybrids as new strategy for nitric oxide donors: Synthesis, anti-inflammatory, ulceroginicity and antiproliferative activities” (Eur J Med Chem, 2014).

Experiments:
Rattus norvegicus [1] = test: Ulcerogenic activity in albino rat carrageenan-induced paw edema model assessed as ulcer index at 0.28 mmol/kg, po (reference value: 0.60 +/- 0.05); format: toxicity, organism-based; details: in vivo
Method in brief: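 Rats given the compound orally at 0.28 mmol/kg, suspended in 0.5% aqueous CMC; vehicle-only control, n = 4 per group. Gastric ulcers graded by area: I (<1 mm²), II (1–3 mm²), III (>3 mm²). Ulcer index = 1×(level I count) + 2×(level II) + 3×(level III). Mean ± SEM, one-way ANOVA versus control.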

Rattus norvegicus [2] = test: Antiinflammatory activity in albino rat assessed as inhibition of carrageenan-induced paw edema at 0.28 mmol/kg, po administered 30 mins prior to carrageenan-challenge measured after 3 hrs relative to control; format: functional
Method in brief: (§1)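 Male albino rats in groups of four were fasted 24 h with water allowed. Dosing was oral at 0.28 mmol/kg, suspended in 0.5% w/v CMC; controls got CMC alone. After 30 min, 0.1 ml of 1% carrageenan in saline went subplantar into the right hind paw and saline into the left. Paw thickness was read by caliper before and at 1–5 h. % inhibition = [(VR−VL)control−(VR−VL)treated]/(VR−VL)control ×100. Mean ± SEM, n = 4, one-way ANOVA vs control.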

Rattus norvegicus [3] = test: Antiinflammatory activity in albino rat assessed as inhibition of carrageenan-induced paw edema at 0.28 mmol/kg, po administered 30 mins prior to carrageenan-challenge measured after 5 hrs relative to control; format: functional; method in brief: as §1
Rattus norvegicus [4] = test: Antiinflammatory activity in albino rat assessed as inhibition of carrageenan-induced paw edema at 0.28 mmol/kg, po administered 30 mins prior to carrageenan-challenge measured after 4 hrs relative to control; format: functional; method in brief: as §1
Rattus norvegicus [5] = test: Antiinflammatory activity in albino rat assessed as inhibition of carrageenan-induced paw edema at 0.28 mmol/kg, po administered 30 mins prior to carrageenan-challenge measured after 1 hr relative to control; format: functional; method in brief: as §1
Rattus norvegicus [6] = test: Antiinflammatory activity in albino rat assessed as inhibition of carrageenan-induced paw edema at 0.28 mmol/kg, po administered 30 mins prior to carrageenan-challenge measured after 2 hrs relative to control; format: functional; method in brief: as §1
[7] = Induction of nitric oxide release in phosphate buffer at 10^-4 M at pH 7.4 after 1 hr by Griess colorimetric method in presence of N-acetylcysteine; format: physicochemical; details: pH 7.4, 1 h, 100 µM
Method in brief: (§2)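 Final drug concentration 10^-4 M, added from DMF into 1:1 50 mM phosphate buffer (pH 7.4)/MeOH containing 5 × 10^-4 M N-acetylcysteine, at 37 °C. Nitrite read with Griess reagent after 10 min at room temperature, absorbance at 546 nm. Calibration with sodium nitrite standards (10–80 nmol/ml). Reported as mol NO per mol, n = 4 reaction mixtures.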

[8] = Induction of nitric oxide release in phosphate buffer at 10^-4 M at pH 7.4 after 5 hrs by Griess colorimetric method in presence of N-acetylcysteine; format: physicochemical; details: pH 7.4, 5 h, 100 µM; method in brief: as §2
[9] = Induction of nitric oxide release in HCl buffer at 10^-4 M at pH 1 after 1 hr by Griess colorimetric method in presence of N-acetylcysteine; format: physicochemical; details: pH 1, 1 h, 100 µM
Method in brief: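 Same Griess nitrite procedure at 10^-4 M final drug with N-acetylcysteine at 37 °C, but with 0.1 N HCl (pH 1) in place of the pH 7.4 phosphate buffer. Absorbance at 546 nm against a sodium nitrite calibration curve.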

[10] = Induction of nitric oxide release in phosphate buffer at 10^-4 M at pH 7.4 after 6 hrs by Griess colorimetric method in presence of N-acetylcysteine; format: physicochemical; details: pH 7.4, 6 h, 100 µM; method in brief: as §2
[11] = Induction of nitric oxide release in phosphate buffer at 10^-4 M at pH 7.4 after 3 hrs by Griess colorimetric method in presence of N-acetylcysteine; format: physicochemical; details: pH 7.4, 3 h, 100 µM; method in brief: as §2
[12] = Induction of nitric oxide release in phosphate buffer at 10^-4 M at pH 7.4 after 4 hrs by Griess colorimetric method in presence of N-acetylcysteine; format: physicochemical; details: pH 7.4, 4 h, 100 µM; method in brief: as §2
[13] = Induction of nitric oxide release in phosphate buffer at 10^-4 M at pH 7.4 after 2 hrs by Griess colorimetric method in presence of N-acetylcysteine; format: physicochemical; details: pH 7.4, 2 h, 100 µM; method in brief: as §2

Row | SMILES | UI (Rattus norvegicus [1]) | inhibition in vivo at 280 µmol/kg (Rattus norvegicus [2]) | inhibition in vivo at 280 µmol/kg (Rattus norvegicus [3]) | inhibition in vivo at 280 µmol/kg (Rattus norvegicus [4]) | inhibition in vivo at 280 µmol/kg (Rattus norvegicus [5]) | inhibition in vivo at 280 µmol/kg (Rattus norvegicus [6]) | Activity [7] | Activity [8] | Activity [9] | Activity [10] | Activity [11] | Activity [12] | Activity [13]
1 | C=CCn1c(SCC(=O)Nc2ccc(C(C)=O)cc2)nnc1-c1ccccc1 | 9.3 | 54% | 63% | 70% | 48% | 52% | – | – | – | – | – | – | –
2 | C=CCn1c(SCC(=O)Nc2ccc(C(C)=O)cc2)nnc1-c1ccc(OC)cc1 | 8.66 | 52% | 66% | 68% | 50% | 51% | – | – | – | – | – | – | –
3 | C=CCn1c(SCC(=O)Nc2ccc(C(C)=O)cc2)nnc1-c1cc(OC)c(OC)c(OC)c1 | 6.49 | 55% | 64% | 68% | 48% | 54% | – | – | – | – | – | – | –
4 | CCn1c(SCC(=O)Nc2ccc(C(C)=O)cc2)nnc1-c1ccccc1 | 7.12 | 56% | 66% | 69% | 50% | 53% | – | – | – | – | – | – | –
5 | CCn1c(SCC(=O)Nc2ccc(C(C)=O)cc2)nnc1-c1ccc(OC)cc1 | 10.52 | 57% | 62% | 65% | 51% | 54% | – | – | – | – | – | – | –
6 | CCn1c(SCC(=O)Nc2ccc(C(C)=O)cc2)nnc1-c1ccc(OC)c(OC)c1 | 3.6 | 62% | 66% | 69% | 56% | 59% | – | – | – | – | – | – | –
7 | CCn1c(SCC(=O)Nc2ccc(C(C)=O)cc2)nnc1-c1cc(OC)c(OC)c(OC)c1 | 3.34 | 54% | 64% | 68% | 46% | 50% | – | – | – | – | – | – | –
8 | CC(=O)c1ccc(NC(=O)CSc2nnc(-c3ccccc3)n2-c2ccccc2)cc1 | 3.38 | 62% | 63% | 67% | 41% | 49% | – | – | – | – | – | – | –
9 | COc1ccc(-c2nnc(SCC(=O)Nc3ccc(C(C)=O)cc3)n2-c2ccccc2)cc1 | 5.53 | 58% | 60% | 63% | 29% | 42% | – | – | – | – | – | – | –
10 | COc1cc(-c2nnc(SCC(=O)Nc3ccc(C(C)=O)cc3)n2-c2ccccc2)cc(OC)c1OC | 4.38 | 55% | 63% | 68% | 49% | 54% | – | – | – | – | – | – | –
11 | C=CCn1c(SCC(=O)Nc2ccc(/C(C)=N/O)cc2)nnc1-c1ccccc1 | 0.64 | 73% | 71% | 73% | 61% | 63% | 0.15 mol/mol | 0.16 mol/mol | Not Active | 0.15 mol/mol | 0.22 mol/mol | 0.24 mol/mol | 0.2 mol/mol
12 | C=CCn1c(SCC(=O)Nc2ccc(/C(C)=N/O)cc2)nnc1-c1ccc(OC)cc1 | 2.69 | 63% | 72% | 75% | 54% | 59% | 0.15 mol/mol | 0.23 mol/mol | Not Active | 0.16 mol/mol | 0.23 mol/mol | 0.32 mol/mol | 0.17 mol/mol
13 | CCn1c(SCC(=O)Nc2ccc(/C(C)=N/O)cc2)nnc1-c1ccc(OC)cc1 | 1.04 | 60% | 65% | 73% | 54% | 58% | 0.16 mol/mol | 0.24 mol/mol | Not Active | 0.23 mol/mol | 0.24 mol/mol | 0.29 mol/mol | 0.2 mol/mol
14 | CCn1c(SCC(=O)Nc2ccc(/C(C)=N/O)cc2)nnc1-c1ccc(OC)c(OC)c1 | 3.43 | 66% | 73% | 75% | 53% | 65% | 0.15 mol/mol | 0.36 mol/mol | Not Active | 0.32 mol/mol | 0.25 mol/mol | 0.43 mol/mol | 0.19 mol/mol
15 | CCn1c(SCC(=O)Nc2ccc(/C(C)=N/O)cc2)nnc1-c1cc(OC)c(OC)c(OC)c1 | 0.83 | 70% | 61% | 70% | 29% | 49% | 0.12 mol/mol | 0.15 mol/mol | Not Active | 0.14 mol/mol | 0.14 mol/mol | 0.22 mol/mol | 0.13 mol/mol
16 | COc1ccc(-c2nnc(SCC(=O)Nc3ccc(/C(C)=N/O)cc3)n2-c2ccccc2)cc1 | 1.61 | 57% | 58% | 69% | 45% | 56% | 0.13 mol/mol | 0.24 mol/mol | Not Active | 0.23 mol/mol | 0.24 mol/mol | 0.29 mol/mol | 0.17 mol/mol
17 | COc1cc(-c2nnc(SCC(=O)Nc3ccc(/C(C)=N/O)cc3)n2-c2ccccc2)cc(OC)c1OC | 2.21 | 66% | 70% | 75% | 59% | 62% | 0.11 mol/mol | 0.15 mol/mol | Not Active | 0.14 mol/mol | 0.16 mol/mol | 0.25 mol/mol | 0.14 mol/mol
18 | COc1ccc(-c2nnc(SCC(=O)Nc3ccc(C(C)=O)cc3)n2-c2ccccc2)cc1OC | 8.64 | 51% | 55% | 62% | 28% | 43% | – | – | – | – | – | – | –
